What was measured:
[1] = target: T1, Horseradish peroxidase (HRP) (Armoracia rusticana, UniProt P00433); assay: Kinetics of the oxidation of flavones catalyzed by HRP; type: biochemical
T1 sequence (P00433 31-338 limits assumed): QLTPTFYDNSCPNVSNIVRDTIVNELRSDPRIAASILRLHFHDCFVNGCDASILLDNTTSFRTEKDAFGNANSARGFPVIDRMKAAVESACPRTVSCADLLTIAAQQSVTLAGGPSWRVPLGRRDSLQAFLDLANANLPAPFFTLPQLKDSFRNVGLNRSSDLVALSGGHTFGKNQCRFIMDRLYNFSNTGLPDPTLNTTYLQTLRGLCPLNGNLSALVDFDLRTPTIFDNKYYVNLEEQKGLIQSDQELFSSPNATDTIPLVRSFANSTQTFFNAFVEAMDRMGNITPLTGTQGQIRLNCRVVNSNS
Procedure, shortened: (§1)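 Horseradish peroxidase, >250 U mg−1. Oxidation products were quantified by LC-MS/MS using ESI in negative mode with multiple reaction monitoring. The mobile phase was acetonitrile–0.1% formic acid (aq) at 450 μL min−1. Nitrogen served as curtain and collision gas, at 13 and 6 psi respectively.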

[2] = target: Laccase from Trametes versicolor; assay: Kinetics of the oxidation of flavones catalyzed by laccase; type: biochemical
Procedure, shortened: as §1, with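 “Laccase from Trametes versicolor, 120” for “Horseradish peroxidase, >250”, “g−1.” for “mg−1.”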

| Structure (SMILES) | kinetic model of oxidation by HRP [1] | K m ([1]; formation of the named product) | n (Hill kinetic model) ([1]; formation of the named product) | kinetic model of oxidation by laccase [2] | K m ([2]; formation of the named product) | Ki ([2]; read-out: Ki (inhibitory effect on laccase)) |
| --- | --- | --- | --- | --- | --- | --- |
| O=c1c(-c2ccc(O)cc2)coc2cc(O)ccc12 [compound 10, daidzein] | Hill kinetic model | – | – | Hill-kinetic model | – | – |
| O=C(/C=C/c1ccc(O)cc1)c1ccc(O)cc1O [compound 12, isoliquiritigenin] | substrate inhibition kinetics | – | – | Hill-kinetic model | – | – |

Now from value to molecule:

| kinetic model of oxidation by HRP [1] | K m ([1]; formation of the named product) | n (Hill kinetic model) ([1]; formation of the named product) | kinetic model of oxidation by laccase [2] | K m ([2]; formation of the named product) | Ki ([2]; read-out: Ki (inhibitory effect on laccase)) | Structure (SMILES) |
| --- | --- | --- | --- | --- | --- | --- |
| Hill kinetic model | 0.1635 mM | 2.944 | – | – | – | O=c1cc(-c2ccc(O)cc2)oc2cc(O)cc(O)c12 [compound 1, apigenin] |
| – | – | – | substrate inhibition kinetic model | 8.288 ± 0.401 mM | 1660 µM | O=c1c(O)c(-c2ccc(O)cc2)oc2cc(O)cc(O)c12 [compound 5, kaempferol] |
| substrate inhibition kinetics | – | – | – | – | – | O=C1C[C@@H](c2ccc(O)cc2)Oc2cc(O)cc(O)c21 [compound 8, naringenin] |

Reference: paper PMC9063861 (RSC Advances, 2019)
